Activity calls are given as the source filed them.
Tests used:
[1] = target: Mast/stem cell growth factor receptor Kit (Homo sapiens) (UniProt P10721); assay: Inhibition of human KIT (571 to 952 residues) expressed in bacterial expression system assessed as enzyme activity at 10 uM by KINOMEScan assay relative to control; set-up: scale not given: the % may be the effect or the level left
How it was run: (§1)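 In vitro ATP-site competition binding assay across a panel of 456 kinases, with compound tested at 1 and 10 μM.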

[2] = target: TGF-beta receptor type-2 (Homo sapiens) (UniProt P37173); assay: Inhibition of human TGFBR2 (218 to 567 residues) expressed in bacterial expression system assessed as enzyme activity at 10 uM by KINOMEScan assay relative to control; set-up: scale not given: the % may be the effect or the level left; how it was run: as §1
[3] = target: Mitogen-activated protein kinase 12 (Homo sapiens) (UniProt P53778); assay: Inhibition of p38g in human SKCO1 cells at 1 uM after 4 hrs using biotin labeled DLKPGNLAVNEDCELK probe by mass-spectrometric analysis relative to control; assay type: cell-based
[4] = target: Heterogeneous nuclear ribonucleoproteins A2/B1 (Homo sapiens) (UniProt P22626); assay: Binding affinity to HNRNPA2B1 in human NCI-H23 cells at 1 uM by mass spectrometry based pull down assay; assay type: cell-based
[5] = target: Endothelial differentiation-related factor 1 (Homo sapiens) (UniProt O60869); assay: Binding affinity to EDF1 in human NCI-H23 cells at 1 uM by mass spectrometry based pull down assay; assay type: cell-based
[6] = target: 80S Ribosome (Homo sapiens) (UniProt P08865+P42677+P62753+P15880+P23396+P61247+P62701+P22090+P46782+P62081+P62241+P46781+P46783+P62280+P25398+P62277+P62263+P62841+P62244+P62249+P08708+P62269+P39019+P60866+P63220+P62266+P62847+P62851+P62854+P62979+P62857+P62273+P62861+P39023+P36578+P46777+Q02878+P18124+P62424+P62917+P32969+P27635+P62906+P62913+P30050+P26373+P40429+P50914+P61313+P18621+Q07020+Q02543+P84098+P46778+P35268+P62829+P62750+P83731+P61254+P61353+P46776+P46779+P47914+P62888+P62899+P62910+P49207+P42766+P18077+Q9Y3U8+P83881+P61927+P61513+P63173+P62891+P62945+P05388+P05386); assay: Binding affinity to RPLP1 in human NCI-H23 cells at 1 uM by mass spectrometry based pull down assay; assay type: cell-based
[7] = target: WD repeat and HMG-box DNA-binding protein 1 (Homo sapiens) (UniProt O75717); assay: Binding affinity to WDHD1 in human NCI-H23 cells at 1 uM by mass spectrometry based pull down assay; assay type: cell-based
[8] = target: N-acetyl-D-glucosamine kinase (Homo sapiens) (UniProt Q9UJ70); assay: Binding affinity to NAGK in human NCI-H23 cells at 1 uM by mass spectrometry based pull down assay; assay type: cell-based
[9] = target: Trifunctional enzyme subunit alpha, mitochondrial (Homo sapiens) (UniProt P40939); assay: Binding affinity to HADHA in human NCI-H23 cells at 1 uM by mass spectrometry based pull down assay; assay type: cell-based
[10] = target: Actin-related protein 2/3 complex subunit 5 (Homo sapiens) (UniProt O15511); assay: Binding affinity to ARPC5 in human NCI-H23 cells at 1 uM by mass spectrometry based pull down assay; assay type: cell-based
[11] = target: Nuclear receptor-binding factor 2 (Homo sapiens) (UniProt Q96F24); assay: Binding affinity to NRBF2 in human NCI-H23 cells at 1 uM by mass spectrometry based pull down assay; assay type: cell-based
NCI-H23 = assay: Binding affinity to PSMA5 in human NCI-H23 cells at 1 uM by mass spectrometry based pull down assay; assay type: cell-based
[12] = target: Kinesin-1 heavy chain (Homo sapiens) (UniProt P33176); assay: Binding affinity to KIF5B in human NCI-H23 cells at 1 uM by mass spectrometry based pull down assay; assay type: cell-based
[13] = target: ATP-citrate synthase (Homo sapiens) (UniProt P53396); assay: Binding affinity to ACLY in human NCI-H23 cells at 1 uM by mass spectrometry based pull down assay; assay type: cell-based
How it was run: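 NCI-H23 or NCI-H358 cells were grown and lysed. Lysates were incubated overnight at 4 °C with 1 μM biotinylated covalent probe or DMSO, then pulled down on streptavidin beads. Proteins were run on polyacrylamide gels and stained with Coomassie. Bands were excised, digested and identified by mass spectrometry.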

[14] = target: RuvB-like 2 (Homo sapiens) (UniProt Q9Y230); assay: Binding affinity to RUVBL2 in human NCI-H23 cells at 1 uM by mass spectrometry based pull down assay; assay type: cell-based
[15] = target: Ribosomal protein S6 kinase alpha-3 (Homo sapiens) (UniProt P51812); assay: Binding affinity to RPS6KA3 in human NCI-H23 cells at 1 uM by mass spectrometry based pull down assay; assay type: cell-based
[16] = target: Prostaglandin reductase 1 (Homo sapiens) (UniProt Q14914); assay: Binding affinity to PTGR1 in human NCI-H23 cells at 1 uM by mass spectrometry based pull down assay; assay type: cell-based
[17] = target: TGF-beta-activated kinase 1 and MAP3K7-binding protein 2 (Homo sapiens) (UniProt Q9NYJ8); assay: Binding affinity to TAB2 in human NCI-H23 cells at 1 uM by mass spectrometry based pull down assay; assay type: cell-based
[18] = target: Lactoylglutathione lyase (Homo sapiens) (UniProt Q04760); assay: Binding affinity to GLO1 in human NCI-H23 cells at 1 uM by mass spectrometry based pull down assay; assay type: cell-based
[19] = target: Proto-oncogene tyrosine-protein kinase Src (Homo sapiens) (UniProt P12931); assay: Binding affinity to SRC in human NCI-H358 cells at 1 uM by mass spectrometry based pull down assay; assay type: cell-based
[20] = target: Signal transducer and activator of transcription 1-alpha/beta (Homo sapiens) (UniProt P42224); assay: Binding affinity to STAT1 in human NCI-H358 cells at 1 uM by mass spectrometry based pull down assay; assay type: cell-based
[21] = target: Src substrate cortactin (Homo sapiens) (UniProt Q14247); assay: Binding affinity to CTTN in human NCI-H358 cells at 1 uM by mass spectrometry based pull down assay; assay type: cell-based
[22] = target: ATP-dependent 6-phosphofructokinase, liver type (Homo sapiens) (UniProt P17858); assay: Binding affinity to PFKL in human NCI-H358 cells at 1 uM by mass spectrometry based pull down assay; assay type: cell-based
[23] = target: Lysophosphatidylcholine acyltransferase 1 (Homo sapiens) (UniProt Q8NF37); assay: Binding affinity to LPCAT1 in human NCI-H358 cells at 1 uM by mass spectrometry based pull down assay; assay type: cell-based
[24] = target: Poly(rC)-binding protein 2 (Homo sapiens) (UniProt Q15366); assay: Binding affinity to PCBP2 in human NCI-H358 cells at 1 uM by mass spectrometry based pull down assay; assay type: cell-based
[25] = target: Quinone oxidoreductase (Homo sapiens) (UniProt Q08257); assay: Binding affinity to CRYZ in human NCI-H358 cells at 1 uM by mass spectrometry based pull down assay; assay type: cell-based
Sequence of Quinone oxidoreductase (Homo sapiens) (Q08257 whole entry): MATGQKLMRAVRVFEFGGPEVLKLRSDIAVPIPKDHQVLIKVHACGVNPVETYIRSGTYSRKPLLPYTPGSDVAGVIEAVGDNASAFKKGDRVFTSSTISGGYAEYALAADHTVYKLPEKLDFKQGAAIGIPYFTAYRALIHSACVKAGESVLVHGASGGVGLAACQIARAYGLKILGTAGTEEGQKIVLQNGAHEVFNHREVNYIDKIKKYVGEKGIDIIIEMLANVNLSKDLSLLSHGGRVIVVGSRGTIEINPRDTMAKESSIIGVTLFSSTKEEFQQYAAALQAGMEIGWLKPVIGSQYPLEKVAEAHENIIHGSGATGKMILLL

Sequence of Poly(rC)-binding protein 2 (Homo sapiens) (Q15366 whole entry): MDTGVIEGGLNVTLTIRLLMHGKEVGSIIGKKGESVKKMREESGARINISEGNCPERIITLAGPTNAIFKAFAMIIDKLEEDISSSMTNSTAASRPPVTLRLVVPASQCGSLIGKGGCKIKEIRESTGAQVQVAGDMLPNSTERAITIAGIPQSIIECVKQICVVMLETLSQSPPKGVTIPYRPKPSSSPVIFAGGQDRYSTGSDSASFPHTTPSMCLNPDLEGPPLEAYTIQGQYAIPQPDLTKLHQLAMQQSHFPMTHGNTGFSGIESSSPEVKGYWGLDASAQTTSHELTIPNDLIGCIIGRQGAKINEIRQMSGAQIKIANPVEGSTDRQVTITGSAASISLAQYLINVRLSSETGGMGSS
Sequence of Mitogen-activated protein kinase 12 (Homo sapiens) (P53778 whole entry): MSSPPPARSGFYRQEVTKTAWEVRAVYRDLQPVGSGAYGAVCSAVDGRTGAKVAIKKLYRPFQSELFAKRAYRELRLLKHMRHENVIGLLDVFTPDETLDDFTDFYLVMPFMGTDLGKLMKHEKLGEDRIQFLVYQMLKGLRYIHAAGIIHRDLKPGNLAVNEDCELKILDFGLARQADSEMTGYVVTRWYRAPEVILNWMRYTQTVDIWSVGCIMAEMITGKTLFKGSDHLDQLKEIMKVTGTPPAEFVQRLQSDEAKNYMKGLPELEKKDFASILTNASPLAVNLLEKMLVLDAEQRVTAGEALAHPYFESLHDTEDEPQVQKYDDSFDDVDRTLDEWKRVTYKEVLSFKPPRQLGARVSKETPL
Sequence of Heterogeneous nuclear ribonucleoproteins A2/B1 (Homo sapiens) (P22626 whole entry): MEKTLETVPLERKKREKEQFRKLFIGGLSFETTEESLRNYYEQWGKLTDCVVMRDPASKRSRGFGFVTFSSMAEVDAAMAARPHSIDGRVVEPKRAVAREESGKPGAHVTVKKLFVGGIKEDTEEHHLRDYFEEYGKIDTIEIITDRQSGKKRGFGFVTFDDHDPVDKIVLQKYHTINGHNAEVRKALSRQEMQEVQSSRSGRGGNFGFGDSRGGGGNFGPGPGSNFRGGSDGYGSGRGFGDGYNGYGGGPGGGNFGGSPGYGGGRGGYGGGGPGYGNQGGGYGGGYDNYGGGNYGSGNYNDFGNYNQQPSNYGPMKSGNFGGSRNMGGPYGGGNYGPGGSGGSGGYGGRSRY
Sequence of Mast/stem cell growth factor receptor Kit (Homo sapiens) (P10721 whole entry, the tested form may be a part): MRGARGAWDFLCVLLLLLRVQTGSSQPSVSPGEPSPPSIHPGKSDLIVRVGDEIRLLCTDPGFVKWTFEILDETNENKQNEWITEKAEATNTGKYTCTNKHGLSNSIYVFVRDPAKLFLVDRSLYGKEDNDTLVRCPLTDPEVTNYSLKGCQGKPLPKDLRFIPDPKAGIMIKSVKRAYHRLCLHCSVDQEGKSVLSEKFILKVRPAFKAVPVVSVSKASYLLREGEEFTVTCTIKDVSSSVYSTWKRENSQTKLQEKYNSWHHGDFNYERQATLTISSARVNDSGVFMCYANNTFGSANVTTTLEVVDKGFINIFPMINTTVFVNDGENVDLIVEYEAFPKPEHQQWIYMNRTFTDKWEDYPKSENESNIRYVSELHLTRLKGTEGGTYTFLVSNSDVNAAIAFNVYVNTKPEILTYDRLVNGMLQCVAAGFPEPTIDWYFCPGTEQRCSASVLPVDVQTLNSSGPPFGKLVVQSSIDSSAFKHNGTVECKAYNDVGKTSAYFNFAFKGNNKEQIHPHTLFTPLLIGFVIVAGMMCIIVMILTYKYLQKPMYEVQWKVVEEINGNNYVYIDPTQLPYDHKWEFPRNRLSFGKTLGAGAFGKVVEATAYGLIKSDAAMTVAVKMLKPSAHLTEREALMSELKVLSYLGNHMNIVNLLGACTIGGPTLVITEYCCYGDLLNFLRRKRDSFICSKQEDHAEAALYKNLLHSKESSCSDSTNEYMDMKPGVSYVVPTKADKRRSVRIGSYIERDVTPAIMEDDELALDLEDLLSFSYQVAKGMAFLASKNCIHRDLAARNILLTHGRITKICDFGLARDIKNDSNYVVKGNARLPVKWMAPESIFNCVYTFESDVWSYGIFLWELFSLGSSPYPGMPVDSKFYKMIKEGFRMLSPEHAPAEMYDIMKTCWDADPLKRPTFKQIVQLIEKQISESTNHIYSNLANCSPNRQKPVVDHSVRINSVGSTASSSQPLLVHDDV
Sequence of ATP-citrate synthase (Homo sapiens) (P53396 whole entry): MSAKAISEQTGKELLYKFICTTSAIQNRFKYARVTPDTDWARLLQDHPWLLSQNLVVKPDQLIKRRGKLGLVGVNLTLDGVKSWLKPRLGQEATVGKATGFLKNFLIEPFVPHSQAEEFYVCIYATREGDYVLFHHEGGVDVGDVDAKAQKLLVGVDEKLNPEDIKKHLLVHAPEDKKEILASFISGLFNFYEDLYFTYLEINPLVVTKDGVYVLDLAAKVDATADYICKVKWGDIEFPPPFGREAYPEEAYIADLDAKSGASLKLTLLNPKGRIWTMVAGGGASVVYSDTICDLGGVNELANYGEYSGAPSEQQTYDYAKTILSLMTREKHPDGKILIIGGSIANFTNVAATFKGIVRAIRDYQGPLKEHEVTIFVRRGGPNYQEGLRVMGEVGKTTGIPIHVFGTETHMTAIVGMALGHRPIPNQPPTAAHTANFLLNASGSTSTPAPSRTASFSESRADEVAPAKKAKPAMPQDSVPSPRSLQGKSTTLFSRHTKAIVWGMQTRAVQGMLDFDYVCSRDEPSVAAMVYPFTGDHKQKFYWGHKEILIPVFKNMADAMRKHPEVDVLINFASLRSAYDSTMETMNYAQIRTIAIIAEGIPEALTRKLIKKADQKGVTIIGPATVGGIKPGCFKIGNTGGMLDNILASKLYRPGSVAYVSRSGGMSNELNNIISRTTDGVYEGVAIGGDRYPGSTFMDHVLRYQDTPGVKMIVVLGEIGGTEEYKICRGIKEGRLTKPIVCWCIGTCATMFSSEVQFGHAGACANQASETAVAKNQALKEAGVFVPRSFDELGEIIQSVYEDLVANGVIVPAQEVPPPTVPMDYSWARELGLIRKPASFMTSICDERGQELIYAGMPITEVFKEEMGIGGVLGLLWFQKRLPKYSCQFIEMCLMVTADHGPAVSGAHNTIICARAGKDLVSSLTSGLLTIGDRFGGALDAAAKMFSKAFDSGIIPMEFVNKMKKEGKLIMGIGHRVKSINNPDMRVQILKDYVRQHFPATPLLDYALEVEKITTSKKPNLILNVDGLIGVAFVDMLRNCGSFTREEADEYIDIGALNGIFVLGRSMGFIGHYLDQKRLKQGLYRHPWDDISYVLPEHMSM
Sequence of Ribosomal protein S6 kinase alpha-3 (Homo sapiens) (P51812 whole entry): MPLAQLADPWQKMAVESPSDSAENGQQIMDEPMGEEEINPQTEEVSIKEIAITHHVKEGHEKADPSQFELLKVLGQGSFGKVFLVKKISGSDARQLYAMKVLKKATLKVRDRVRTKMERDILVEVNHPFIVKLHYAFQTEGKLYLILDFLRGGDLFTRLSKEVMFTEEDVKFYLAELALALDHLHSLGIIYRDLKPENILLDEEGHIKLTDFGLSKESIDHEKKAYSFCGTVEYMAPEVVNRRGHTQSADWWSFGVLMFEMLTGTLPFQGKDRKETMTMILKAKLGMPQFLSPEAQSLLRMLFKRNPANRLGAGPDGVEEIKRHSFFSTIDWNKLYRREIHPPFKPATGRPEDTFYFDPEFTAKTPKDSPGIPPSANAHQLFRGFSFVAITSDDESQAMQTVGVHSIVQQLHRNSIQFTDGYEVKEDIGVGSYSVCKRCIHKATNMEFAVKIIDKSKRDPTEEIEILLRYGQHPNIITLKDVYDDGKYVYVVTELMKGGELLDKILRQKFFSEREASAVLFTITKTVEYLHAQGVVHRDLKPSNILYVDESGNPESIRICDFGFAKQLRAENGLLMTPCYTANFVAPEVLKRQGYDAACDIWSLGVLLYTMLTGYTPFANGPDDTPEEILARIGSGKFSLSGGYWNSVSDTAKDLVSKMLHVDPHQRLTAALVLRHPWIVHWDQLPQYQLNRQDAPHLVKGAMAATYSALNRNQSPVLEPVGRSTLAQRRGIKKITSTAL
Sequence of Endothelial differentiation-related factor 1 (Homo sapiens) (O60869 whole entry): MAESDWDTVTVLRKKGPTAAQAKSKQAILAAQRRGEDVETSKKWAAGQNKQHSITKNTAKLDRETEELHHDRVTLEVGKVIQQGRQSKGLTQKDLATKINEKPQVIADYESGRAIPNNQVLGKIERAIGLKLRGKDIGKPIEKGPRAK
Sequence of N-acetyl-D-glucosamine kinase (Homo sapiens) (Q9UJ70 whole entry): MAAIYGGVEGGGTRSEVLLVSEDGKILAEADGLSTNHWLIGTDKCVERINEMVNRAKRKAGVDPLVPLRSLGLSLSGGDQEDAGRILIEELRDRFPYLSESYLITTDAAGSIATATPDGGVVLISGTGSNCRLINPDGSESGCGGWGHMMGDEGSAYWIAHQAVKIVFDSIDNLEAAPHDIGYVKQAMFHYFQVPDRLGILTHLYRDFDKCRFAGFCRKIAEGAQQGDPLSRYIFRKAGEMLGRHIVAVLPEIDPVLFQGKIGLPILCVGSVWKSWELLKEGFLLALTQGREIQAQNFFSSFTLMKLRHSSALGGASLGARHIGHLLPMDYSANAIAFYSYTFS
Sequence of Lactoylglutathione lyase (Homo sapiens) (Q04760 2-184 limits assumed): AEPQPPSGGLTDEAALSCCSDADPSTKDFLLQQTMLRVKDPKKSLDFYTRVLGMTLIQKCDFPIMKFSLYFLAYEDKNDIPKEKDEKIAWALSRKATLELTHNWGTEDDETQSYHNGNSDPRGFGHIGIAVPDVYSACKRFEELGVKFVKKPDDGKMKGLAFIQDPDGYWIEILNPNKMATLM

COc1cc(O)c2c(c1)/C=C/C[C@H](O)[C@H](O)C(=O)/C=C\C[C@H](C)OC2=O
0.9%: Activity [2]
0.6%: Activity [1]

C=CC(=O)Nc1ccccc1Nc1nc(Nc2ccc(N3CCN(C)CC3)cc2)ncc1Cl
-8.5%: inhibition [3]

C=CC(=O)Nc1ccccc1Nc1nc(Nc2ccc(N3CCN(CCOCCOCCOCCNC(=O)CCCC[C@@H]4SC[C@@H]5NC(=O)N[C@@H]54)CC3)cc2)ncc1Cl
active: Activity [4] | Activity [5] | Activity [6] | Activity [7] | Activity [8] | Activity [9] | Activity [10] | Activity [11] | Activity (NCI-H23) | Activity [12] | Activity [13] | Activity [14] | Activity [15] | Activity [16] | Activity [17] | Activity [18] | Activity [19] | Activity [20] | Activity [21] | Activity [22] | Activity [23] | Activity [24] | Activity [25]

From ChEMBL document CHEMBL4118021, “Studies of TAK1-centered polypharmacology with novel covalent TAK1 inhibitors” (Bioorg Med Chem, 2017)
